# ChEMBL document CHEMBL5257120 (Bioorg Med Chem, 2023)
# Active and inactive are the calls of the source. No cut-off for these calls is given here.
# What was measured:
# [1] = target: Tubulin (Homo sapiens) (UniProt P68371+Q9H4B7+P0DPH7+P68366+Q13509+Q71U36+P04350+Q3ZCM7+P07437+P68363+Q9BQE3+Q6PEY2+Q13885+Q9BVA1+Q9BUF5); test: Induction of microtubule stabilization in human HeLa cells assessed as effect on cellular cytoskeletal network of tubulin at 5 to 10 uM incubated for 4 hrs by Alexa Fluor 488 staining based confocal microscopic analysis; type: cell-based; conditions: dose 5-10 µM
# Method in brief: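 HeLa cells treated for 4 h at 5 and 10 μM. Microtubules immunostained with Alexa Fluor 488-conjugated anti-β-tubulin and imaged by confocal microscopy with a 60× Plan Apochromat objective. References: paclitaxel 5 nM, podophyllotoxin 5 μM.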
# [2] = Hepatotoxicity in Swiss albino mouse assessed as SGOT level at 50 mg/kg, po administered for 7 days (reference value: 31.51 +/- 6.31 U/L); type: toxicity, organism-based; conditions: in vivo, 168 h, time 7 day
# Method in brief: (§1)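 Single acute oral dose (5, 50, 300 or 1000 mg/kg) given to Swiss albino mice, n = 6, with 7-day observation. At the end, haematological and serum biochemical parameters were measured. Compared with untreated controls; mean ± SE, ANOVA, p < 0.05.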
# [3] = Hepatotoxicity in Swiss albino mouse assessed as alkaline phosphatase level at 300 mg/kg, po administered for 7 days (reference value: 260.10 +/- 26.76 U/L); type: toxicity, organism-based; conditions: in vivo, 168 h, time 7 day; method in brief: as §1
# [4] = Toxicity in Swiss albino mouse assessed as change in relative spleen weight at 5 to 1000 mg/kg, po administered for 7 days; type: organism-based; conditions: in vivo, 168 h, dose 5-1000 mg/kg, time 7 day
# [5] = Toxicity in Swiss albino mouse assessed as mortality at 5 to 1000 mg/kg, po administered for 7 days; type: organism-based; conditions: in vivo, 168 h, dose 5-1000 mg/kg, time 7 day
# [6] = Toxicity in Swiss albino mouse assessed as cholesterol level at 5 mg/kg, po administered for 7 days (reference value: 140.17 +/- 3.76 mg/dl); type: organism-based; conditions: in vivo, 168 h, time 7 day
# [7] = Hepatotoxicity in Swiss albino mouse assessed as SGOT level at 1000 mg/kg, po administered for 7 days (reference value: 31.51 +/- 6.31 U/L); type: toxicity, organism-based; conditions: in vivo, 168 h, time 7 day; method in brief: as §1
structure (smiles),measurement,setting,value
COc1cc(C2/C(=C/c3ccc(/C=C/C(=O)NO)cc3)C(=O)c3cc(OC)c(OC)c(OC)c32)cc(OC)c1OC (configuration not stated),Activity,[1],Active
same,Activity,[2],33.67 U/L
same,Activity,[3],238.88 U/L
same,Activity,[4],Non-Toxic
same,Activity,[5],Non-Toxic
same,Activity,[6],162.42 mg/dL
same,Activity,[7],33.4 U/L
